Screening results from PubChem.
PAFAH1B3 FP inh: PAFAH1B3 enzyme inhibitors, primary screen, biochemical, fluorescence polarization, human. recombinant PAFAH1B3, FP-rhodamine probe. Platelet-activating factor acetylhydrolase IB subunit alpha1 (Homo sapiens), Q15102. actives 0.28% (n = 340,000). inhibition, % at 3.39 µM;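 active = inhibition above the screen-wide average of all tested compounds plus 3 SD, cut at about 25% in these data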;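 also: 0% = enzyme with DMSO only and 100% = wells lacking PAFAH1B3 protein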
Apaf1 inhib: inhibitors of human Apaf-1 apoptosome, primary screen, biochemical, DEVD-Rh110 fluorescence, uHTS; Apoptotic protease-activating factor 1 (Homo sapiens), O14727; reconstituted apoptosome caspase-3 activity; actives 0.71% (n = 330,000); inhibition, % at 20 µM; active = inhibition of at least 40% at 20 µM;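 also: plate controls were DMSO wells for no effect and DEVD-CHO caspase inhibitor wells for full effect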
Target sequence (O14727 whole entry, looked up): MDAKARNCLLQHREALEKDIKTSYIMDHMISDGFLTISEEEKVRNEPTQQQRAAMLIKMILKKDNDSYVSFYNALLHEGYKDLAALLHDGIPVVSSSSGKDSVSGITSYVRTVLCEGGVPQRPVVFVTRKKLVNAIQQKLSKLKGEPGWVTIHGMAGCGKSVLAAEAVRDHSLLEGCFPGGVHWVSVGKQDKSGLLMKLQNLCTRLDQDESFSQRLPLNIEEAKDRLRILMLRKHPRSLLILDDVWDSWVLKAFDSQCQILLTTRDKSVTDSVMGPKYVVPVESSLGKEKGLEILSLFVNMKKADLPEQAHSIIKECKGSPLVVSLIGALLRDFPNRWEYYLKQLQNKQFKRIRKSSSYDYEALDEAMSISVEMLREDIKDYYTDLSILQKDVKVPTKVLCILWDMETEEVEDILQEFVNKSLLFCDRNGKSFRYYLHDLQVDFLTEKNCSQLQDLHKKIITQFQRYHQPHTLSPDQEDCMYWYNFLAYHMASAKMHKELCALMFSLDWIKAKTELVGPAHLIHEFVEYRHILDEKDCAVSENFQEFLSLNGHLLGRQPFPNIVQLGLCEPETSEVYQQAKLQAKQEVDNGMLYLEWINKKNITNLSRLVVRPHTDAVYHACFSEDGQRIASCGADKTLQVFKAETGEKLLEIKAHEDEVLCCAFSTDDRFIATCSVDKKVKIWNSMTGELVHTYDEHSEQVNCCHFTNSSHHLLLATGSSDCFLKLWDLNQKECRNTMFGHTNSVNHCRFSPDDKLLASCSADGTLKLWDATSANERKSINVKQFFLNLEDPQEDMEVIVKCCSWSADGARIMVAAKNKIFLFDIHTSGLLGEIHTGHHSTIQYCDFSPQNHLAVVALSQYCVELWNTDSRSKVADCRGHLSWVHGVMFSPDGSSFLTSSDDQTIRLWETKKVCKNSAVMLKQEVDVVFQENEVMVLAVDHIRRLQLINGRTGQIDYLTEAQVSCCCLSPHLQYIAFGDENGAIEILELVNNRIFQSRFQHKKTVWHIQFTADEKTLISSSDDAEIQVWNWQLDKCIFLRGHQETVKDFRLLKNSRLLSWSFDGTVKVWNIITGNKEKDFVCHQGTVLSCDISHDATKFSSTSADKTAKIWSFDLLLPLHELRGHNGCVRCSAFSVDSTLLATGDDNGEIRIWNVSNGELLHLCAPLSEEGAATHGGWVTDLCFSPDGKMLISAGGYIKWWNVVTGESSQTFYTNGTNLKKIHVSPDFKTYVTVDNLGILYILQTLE
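Material: reconstituted apoptosome with Apaf-1, cytochrome c, caspase-9, procaspase-3, dATP. Technique: Rh110 fluorescence intensity. Buffer or medium: pH 7.5 Hepes buffer with CHAPS, BSA, DTT. Times: 30 min plus 50 min, RT.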
PAFAH1B2 FP inh: PAFAH1B2 enzyme inhibitors, primary screen, biochemical, fluorescence polarization, human; Platelet-activating factor acetylhydrolase IB subunit alpha2 (Homo sapiens), P68402; recombinant PAFAH1B2, FP-rhodamine activity probe; inhibition, % at 3.39 µM; actives 1.2% (n = 340,000); AID 492953, 2010;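 active = inhibition above the mean of all tested compounds plus 3 SD, cut at about 24% in these data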;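 also: 0% = enzyme with DMSO and 100% = wells lacking PAFAH1B2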
PREPL inh: PREPL enzyme inhibitors, primary screen, biochemical, fluorescence polarization; recombinant PREPL, fluorescence polarization activity-based probe; inhibition, % at 5.96 µM; actives 0.68% (n = 320,000); AID 2751, 2010; in the data active = inhibition above about 43%;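 also: 0% = enzyme with DMSO and 100% = wells lacking enzyme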
PAFAH2 inh: PAFAH2 enzyme inhibitors, primary screen, biochemical, fluorescence polarization, human. inhibition, % at 3.39 µM. actives 0.99% (n = 340,000). recombinant PAFAH2, FP-rhodamine activity probe. Platelet-activating factor acetylhydrolase 2, cytoplasmic (Homo sapiens), Q99487;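 active = inhibition above the mean over all tested compounds plus 3 SD, cut at about 30% in these data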;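 also: inhibitors block probe labeling of enzyme so polarization drops; 0% = enzyme with DMSO and 100% = wells lacking PAFAH2 protein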
pPAFAH inh: pPAFAH enzyme inhibitors, primary screen, biochemical, fluorescence polarization, human; Platelet-activating factor acetylhydrolase (Homo sapiens), Q13093; recombinant pPAFAH, FP-rhodamine probe fluorescence polarization; inhibition, % at 3.39 µM; actives 1.5% (n = 330,000);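 active = inhibition above the mean inhibition across the screen plus 3 SD, cut at about 25% in these data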;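 also: inhibitors block binding of the rhodamine activity-based probe so polarization drops; 0% = enzyme with DMSO and 100% = wells lacking pPAFAH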
Active calls of the source: *; · = not tested or not shown. Sampled rows, rich in hits. Any-hit rate of the full collection: about 3.5%.

SMILES	PAFAH1B3 FP inh	Apaf1 inhib	PAFAH1B2 FP inh	PREPL inh	PAFAH2 inh	pPAFAH inh
O=c1ccc(NS(=O)(=O)c2ccc(Cl)cc2)cn1Cc1ccc(Cl)c(Cl)c1	4	22	28*	0	13	13
O=c1cc(-c2ccccc2Cl)oc2ccc([N+](=O)[O-])c(O)c12	4	15	4	21	4	3
O=C1NC(=Nc2ccc(O)cc2)S/C1=C/c1ccco1	-3	5	1	9	3	6
O=C(Nc1ccccc1)Oc1ccc[nH]c1=O	-1	61*	5	6	-2	4
O=C(N/N=C/c1c(O)ccc2ccccc12)c1cccnc1	25	11	20	22	11	25*
O=C(CCc1ccccc1)NNC(=O)Cc1ccc(Cl)cc1	9	-6	25*	0	13	9
Cc1ccc(SCc2[nH]nc3c2C2(CCSCC2)C(C#N)=C(N)O3)cc1	-6	2	38*	5	1	2
CCOc1cc(/C=N/Nc2nc(-c3cccs3)c(NC(C)=O)s2)ccc1O	12	-12	1	19	-5	25*
CC(C)C(=O)NC(c1ccc(Cl)cc1Cl)c1ccc2cccnc2c1O (centres undefined)	9	4	-1	1	-12	26*
O=C(COC(=O)c1ccc(Cl)c(Cl)c1)NC1CCCC1	9	1	5	9	58*	34*
O=C(O)c1cc(O)ccc1NC(=O)C(c1ccccc1)c1ccccc1	7	-4	24*	1	-1	12
CCc1cc2cc(C)ccc2nc1SCC(=O)NC1CCCC1	6	15	4	7	-22	30*
COc1cc2[nH]c(=O)n(CCC(=O)N3CCN(Cc4ccccc4)CC3)c(=O)c2cc1OC	6	-24	7	4	1	1
O=C(NC1CCN(Cc2ccccc2Cl)CC1)c1ccccc1	5	2	4	-6	0	5
S=C1NCN(CCc2ccccc2)CN1Cc1ccccc1	2	-5	26*	6	10	-3
CC1(OC(=O)c2cccs2)C(=O)C=C2C=C(c3ccc(C#N)cc3)OC=C2C1=O (centres undefined)	·	22	·	7	·	45*
O=C(Nc1ccc(-c2csc(Nc3ccc(Cl)cc3)n2)cc1)c1cc([N+](=O)[O-])cc(C(F)(F)F)c1	16	-13	11	3	20	5
Cc1cccc(C)c1NC(=O)CN(C)C(=O)c1cc([N+](=O)[O-])ccc1N1CCOCC1	-2	-2	1	9	-3	4
Cc1ncc(CSc2ccc(Cl)cc2)c(CO)c1O	6	2	27*	-5	1	0
CCCNC(=O)C1CC(=O)N(c2ccc(OCc3ccc(Cl)cc3)cc2)C1 (centres undefined)	0	1	30*	22	-3	9
CNC(=O)NC(=O)C(C)OC(=O)c1ccc(Cl)c(S(=O)(=O)Nc2ccc(F)cc2)c1 (centres undefined)	0	-4	-4	-4	-4	29*
Cc1ccc(OCC(=O)N(C)C2CCCCC2)c([N+](=O)[O-])n1	12	1	9	16	0	-2
O=C1SC(SCc2ccccc2)=N/C1=C\c1ccco1	-5	5	7	22	20	33*
O=C(O)c1ccc(CSc2nnnn2-c2ccc(F)cc2)cc1	5	6	0	-10	6	2
COC(=O)c1ccc(OC(=O)CCN2C(=O)C3CCCCC3C2=O)cc1 (centres undefined)	5	4	1	44*	1	2
SMILES	PAFAH1B3 FP inh	Apaf1 inhib	PAFAH1B2 FP inh	PREPL inh	PAFAH2 inh	pPAFAH inh
CCc1ccc(NC(=O)COC(=O)CC2CCCC2)cc1	6	10	2	6	76*	26*
O=S(=O)(c1ccc(Cl)cc1)N1CCCC1c1nc2ccccc2s1 (centres undefined)	-1	11	7	0	-1	30*
CCC(C)Nc1nc(-c2ccc3c(c2)NC(=O)CO3)cs1 (centres undefined)	1	8	0	1	3	25*
COc1cccc(-c2sc3ccc(OC)cc3c2-c2ccc(C(N)=O)cc2)c1	-4	18	3	14	1	-3
COc1cccc(NC(=S)Nc2cccc3ccccc23)c1	4	94*	4	17	2	1
O=C(O)c1cc(-n2nnnc2SCc2ccc([N+](=O)[O-])cc2)ccc1Cl	4	-5	26*	5	4	7
COc1ccc(N=C2NC(=O)/C(=C\C=C\c3ccco3)S2)cc1	6	22	3	·	23	·
CN(C)c1ccc(/C=C2\SC(N3CCCCC3)=NC2=O)cc1	10	7	0	22	2	28*
CC(=O)C[C@@H](O)CC(=O)[C@H]1OC(=O)CCCCCCCCc2ccccc21	4	6	43*	10	-3	0
O=S(=O)(NC1CCCC1)c1ccc(S(=O)(=O)N2CCc3ccccc32)cc1	0	14	27*	16	8	27*
CC(C)NC(=O)NC(=O)COC(=O)/C=C/c1ccc2c(c1)OCO2	5	-4	2	18	7	-4
CC(=O)Nc1ccc(S(=O)(=O)Nc2ccc(N3CCOCC3)cc2)cc1	7	4	2	9	-4	1
CCOC(=O)CSc1nnc(Cc2ccccc2)n1-c1ccc(C)cc1	1	7	7	9	8	32*
CC(=O)Nc1ccc(Nc2c3c4c(cccc4n(C)c2=O)C(=O)c2ccccc2-3)cc1	11	2	14	16	14	33*
Cc1ccccc1S(=O)(=O)N1[C@@H](c2ccc(Br)cc2)C(C(=O)O)=CC[C@H]1c1ccc(Cl)cc1	-5	13	84*	16	5	7
Cc1c2cnn(CC(=O)Nc3c(F)c(F)cc(F)c3F)c(=O)c2c(C)n1Cc1ccccc1F	-6	10	-3	4	21	27*
CCc1ccccc1NC(=O)CNCC(=O)Nc1ccccc1CC	9	3	1	3	-2	-1
Cc1n[nH]c(C)c1S(=O)(=O)N1CCN(S(=O)(=O)c2cccc(F)c2)CC1	1	12	-3	·	-4	·
Oc1cccc(NC(=S)N=Nc2c(O)[nH]c3ccc(Br)cc23)c1	16	7	10	33	7	28*
Clc1ccc(Cn2cccc2C2=NCCO2)cc1	8	14	4	-4	8	9
